# ChEMBL document CHEMBL1142894, “Preparation of 5-aryl-3-alkylthio-l,2,4-triazoles and corresponding sulfones with antiinflammatory-analgesic activity” (Bioorg Med Chem, 2007)
# Activity calls are given as the source filed them. The rule behind the calls is not given here.
# Columns and labels:
# Mus musculus [1] = test: Gastric-ulcerogenic effect in Swiss albino mouse assessed as lesions at 25 mg/kg, po; format: functional, organism-based; design: dose 25 mg/kg
# Summary of the method: (§1)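 Mice killed under deep ether anesthesia 3 h after the writhing test; the oral dose in 0.5% CMC was the one used in that test. Stomachs removed, opened along the great curvature and examined under a dissecting microscope for lesions or bleeding. Reported as ratio of ulceration; n = 6.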
# Mus musculus [2] = test: Inhibition of p-benzoquinone-induced writhing in Swiss albino mouse at 25 mg/kg, po relative to control; format: functional
# Summary of the method: (§2)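 Mice, n = 6 per group, dosed orally with a suspension in 0.5% sodium CMC. 60 min later, 0.1 ml/10 g of 2.5% […] p-benzoquinone in distilled water given ip. Abdominal writhes counted per animal for 15 min, starting 5 min after injection. Expressed as % change in mean writhing count versus vehicle controls.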
# Mus musculus [3] = test: Inhibition of p-benzoquinone-induced writhing in Swiss albino mouse at 100 mg/kg, po relative to control; format: functional; summary of the method: as §2
# Mus musculus [4] = test: Inhibition of carrageenan-induced paw edema in Swiss albino mouse at 50 mg/kg, po after 180 mins relative to control; format: functional; details: 3 h
# Summary of the method: (§3)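 Oral dosing in 0.5% CMC; vehicle to controls. Then carrageenan (0.5 mg/25 ll, freshly suspended in 154 mM saline) injected into the right hind paw subplantar tissue; saline into the left paw. Right-left footpad thickness difference measured by dial gauge calliper every 90 min over 6 h. Inhibition % is relative to vehicle control. n = 6; mean ± SEM.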
# Mus musculus [5] = test: Analgesic activity against p-benzoquinone-induced abdominal constriction in Swiss albino mouse assessed as number of writhings at 100 mg/kg, po; format: functional, Abdomen
# Summary of the method: (§4)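 Test samples given orally in 0.5% CMC; vehicle to controls. 60 min later, 2.5% (v/v) p-benzoquinone in distilled water, 0.1 ml/10 g, given i.p. Mice housed singly; writhes counted for 15 min starting 5 min after injection. Activity is % change from vehicle controls. n = 6; mean ± SEM.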
# Mus musculus [6] = test: Antiinflammatory activity against carrageenan-induced paw edema in Swiss albino mouse assessed as swelling thickness at 200 mg/kg, po after 270 mins; format: functional; summary of the method: as §3
# Mus musculus [7] = test: Antiinflammatory activity against carrageenan-induced paw edema in Swiss albino mouse assessed as swelling thickness at 100 mg/kg, po after 270 mins; format: functional; summary of the method: as §3
# Mus musculus [8] = test: Inhibition of carrageenan-induced paw edema in Swiss albino mouse at 50 mg/kg, po after 90 mins relative to control; format: functional; details: 1.5 h
# Summary of the method: (§5)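 Mice, n = 6 per group. Test agent given orally as a suspension in 0.5% sodium CMC in distilled water; controls received vehicle only. Afterwards, 0.5 mg/25 ll carrageenan in saline (154 mM NaCl) injected subplantar into the right hind paw, saline into the left. Right-minus-left footpad thickness measured by dial gauge caliper every 90 min for 6 h. Inhibition is relative to vehicle-control group means.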
# Mus musculus [9] = test: Analgesic activity against p-benzoquinone-induced abdominal constriction in Swiss albino mouse assessed as number of writhings at 50 mg/kg, po; format: functional, Abdomen; summary of the method: as §4
# Mus musculus [10] = test: Antiinflammatory activity against carrageenan-induced paw edema in Swiss albino mouse assessed as swelling thickness at 50 mg/kg, po after 180 mins; format: functional; summary of the method: as §3
# Mus musculus [11] = test: Inhibition of carrageenan-induced paw edema in Swiss albino mouse at 100 mg/kg, po after 90 mins relative to control; format: functional; details: 1.5 h; summary of the method: as §3
# Mus musculus [12] = test: Antiinflammatory activity against carrageenan-induced paw edema in Swiss albino mouse assessed as swelling thickness at 25 mg/kg, po after 180 mins; format: functional; summary of the method: as §3
# Mus musculus [13] = test: Acute toxicity in Swiss albino mouse assessed as lethal effect at 25 mg/kg/day, po after 72 hrs; format: organism-based; design: route oral; details: in vivo
# Summary of the method: (§6)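 Oral single dose suspended in 0.5% carboxymethylcellulose, given after a 24 h fast; food and water returned 1 h after dosing. Vehicle-only controls. Mice observed at 1 h, then once daily for 72 h, for toxic signs and mortality.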
# Mus musculus [14] = test: Antiinflammatory activity against carrageenan-induced paw edema in Swiss albino mouse assessed as swelling thickness at 100 mg/kg, po after 180 mins; format: functional; summary of the method: as §3
# Mus musculus [15] = test: Inhibition of carrageenan-induced paw edema in Swiss albino mouse at 100 mg/kg, po after 270 mins relative to control; format: functional; details: 4.5 h; summary of the method: as §3
# Mus musculus [16] = test: Antiinflammatory activity against carrageenan-induced paw edema in Swiss albino mouse assessed as swelling thickness at 50 mg/kg, po after 90 mins; format: functional; summary of the method: as §3
# Mus musculus [17] = test: Antiinflammatory activity against carrageenan-induced paw edema in Swiss albino mouse assessed as swelling thickness at 25 mg/kg, po after 90 mins; format: functional; summary of the method: as §3
# Mus musculus [18] = test: Gastric-ulcerogenic effect in Swiss albino mouse assessed as lesions at 100 mg/kg, po; format: functional, organism-based; design: dose 100 mg/kg; summary of the method: as §1
# Mus musculus [19] = test: Acute toxicity in Swiss albino mouse assessed as lethal effect at 100 mg/kg/day, po after 72 hrs; format: organism-based; design: route oral; details: in vivo; summary of the method: as §6
# Mus musculus [20] = test: Acute toxicity in Swiss albino mouse assessed as lethal effect at 200 mg/kg/day, po after 72 hrs; format: organism-based; design: route oral; details: in vivo; summary of the method: as §6
# Mus musculus [21] = test: Antiinflammatory activity against carrageenan-induced paw edema in Swiss albino mouse assessed as swelling thickness at 200 mg/kg, po after 360 mins; format: functional; summary of the method: as §3
# Mus musculus [22] = test: Antiinflammatory activity against carrageenan-induced paw edema in Swiss albino mouse assessed as swelling thickness at 100 mg/kg, po after 360 mins; format: functional; summary of the method: as §3
# Mus musculus [23] = test: Antiinflammatory activity against carrageenan-induced paw edema in Swiss albino mouse assessed as swelling thickness at 25 mg/kg, po after 270 mins; format: functional; summary of the method: as §3
# Mus musculus [24] = test: Inhibition of carrageenan-induced paw edema in Swiss albino mouse at 100 mg/kg, po after 360 mins relative to control; format: functional; details: 6 h; summary of the method: as §3
# Mus musculus [25] = test: Antiinflammatory activity against carrageenan-induced paw edema in Swiss albino mouse assessed as swelling thickness at 50 mg/kg, po after 360 mins; format: functional; summary of the method: as §3
# Mus musculus [26] = test: Inhibition of p-benzoquinone-induced writhing in Swiss albino mouse at 50 mg/kg, po relative to control; format: functional; summary of the method: as §2
# Mus musculus [27] = test: Antiinflammatory activity against carrageenan-induced paw edema in Swiss albino mouse assessed as swelling thickness at 25 mg/kg, po after 360 mins; format: functional; summary of the method: as §3
# Mus musculus [28] = test: Antiinflammatory activity against carrageenan-induced paw edema in Swiss albino mouse assessed as swelling thickness at 200 mg/kg, po after 90 mins; format: functional; summary of the method: as §3
# Mus musculus [29] = test: Acute toxicity in Swiss albino mouse assessed as lethal effect at 50 mg/kg/day, po after 72 hrs; format: organism-based; design: route oral; details: in vivo; summary of the method: as §6
# Mus musculus [30] = test: Inhibition of p-benzoquinone-induced writhing in Swiss albino mouse at 200 mg/kg, po relative to control; format: functional; summary of the method: as §2
# Mus musculus [31] = test: Antiinflammatory activity against carrageenan-induced paw edema in Swiss albino mouse assessed as swelling thickness at 50 mg/kg, po after 270 mins; format: functional; summary of the method: as §3
# Mus musculus [32] = test: Antiinflammatory activity against carrageenan-induced paw edema in Swiss albino mouse assessed as swelling thickness at 100 mg/kg, po after 90 mins; format: functional; summary of the method: as §3
# Mus musculus [33] = test: Gastric-ulcerogenic effect in Swiss albino mouse assessed as lesions at 50 mg/kg, po; format: functional, organism-based; design: dose 50 mg/kg; summary of the method: as §1
# Mus musculus [34] = test: Inhibition of carrageenan-induced paw edema in Swiss albino mouse at 50 mg/kg, po after 270 mins relative to control; format: functional; details: 4.5 h; summary of the method: as §5
# Mus musculus [35] = test: Antiinflammatory activity against carrageenan-induced paw edema in Swiss albino mouse assessed as swelling thickness at 200 mg/kg, po after 180 mins; format: functional; summary of the method: as §3
# Mus musculus [36] = test: Inhibition of carrageenan-induced paw edema in Swiss albino mouse at 50 mg/kg, po after 360 mins relative to control; format: functional; details: 6 h; summary of the method: as §5
# Mus musculus [37] = test: Analgesic activity against p-benzoquinone-induced abdominal constriction in Swiss albino mouse assessed as number of writhings at 25 mg/kg, po; format: functional, Abdomen; summary of the method: as §4
# Mus musculus [38] = test: Inhibition of carrageenan-induced paw edema in Swiss albino mouse at 100 mg/kg, po after 180 mins relative to control; format: functional; details: 3 h; summary of the method: as §3
# Mus musculus [39] = test: Analgesic activity against p-benzoquinone-induced abdominal constriction in Swiss albino mouse assessed as number of writhings at 200 mg/kg, po; format: functional, Abdomen; summary of the method: as §4
structure (smiles),measurement,setting,value
CS(=O)(=O)c1nc(-c2ccc(Cl)cc2)n[nH]1,Activity,Mus musculus [1],Active
same,inhibition in vivo at 25 mg/kg,Mus musculus [2],16.7%
same,inhibition in vivo at 100 mg/kg,Mus musculus [3],34.5%
same,inhibition in vivo at 50 mg/kg,Mus musculus [4],22.2%
same,Activity,Mus musculus [5],31
same,Activity,Mus musculus [6],69.4 10^-2mm
same,Activity,Mus musculus [7],46.2 10^-2mm
same,inhibition in vivo at 50 mg/kg,Mus musculus [8],18%
same,Activity,Mus musculus [9],29.4
same,Activity,Mus musculus [10],46.2 10^-2mm
same,inhibition in vivo at 100 mg/kg,Mus musculus [11],16.3%
same,Activity,Mus musculus [12],62.8 10^-2mm
same,Activity,Mus musculus [13],Non-toxic
same,Activity,Mus musculus [14],42.8 10^-2mm
same,inhibition in vivo at 100 mg/kg,Mus musculus [15],21.4%
same,Activity,Mus musculus [16],43.6 10^-2mm
same,Activity,Mus musculus [17],55.2 10^-2mm
same,Activity,Mus musculus [18],Active
same,Activity,Mus musculus [19],Non-toxic
same,Activity,Mus musculus [20],Non-toxic
same,Activity,Mus musculus [21],76.1 10^-2mm
same,Activity,Mus musculus [22],51.2 10^-2mm
same,Activity,Mus musculus [23],69.5 10^-2mm
same,inhibition in vivo at 100 mg/kg,Mus musculus [24],25.6%
same,Activity,Mus musculus [25],50.2 10^-2mm
same,inhibition in vivo at 50 mg/kg,Mus musculus [26],42.8%
same,Activity,Mus musculus [27],75.4 10^-2mm
same,Activity,Mus musculus [28],59.4 10^-2mm
same,Activity,Mus musculus [29],Non-toxic
same,inhibition in vivo at 200 mg/kg,Mus musculus [30],8.9%
same,Activity,Mus musculus [31],47.9 10^-2mm
same,Activity,Mus musculus [32],37.5 10^-2mm
same,Activity,Mus musculus [33],Active
same,inhibition in vivo at 50 mg/kg,Mus musculus [34],26.1%
same,Activity,Mus musculus [35],65.8 10^-2mm
same,inhibition in vivo at 50 mg/kg,Mus musculus [36],30.3%
same,Activity,Mus musculus [37],42.8
same,inhibition in vivo at 100 mg/kg,Mus musculus [38],16.9%
same,Activity,Mus musculus [39],46.8
